Among the data in ChEMBL document CHEMBL1145556, “Development of potent and selective phosphinic peptide inhibitors of angiotensin-converting enzyme 2” (J Med Chem, 2008) are Ki values, retold here.

Assay [1] concerns the target Angiotensin-converting enzyme 2 (Homo sapiens, UniProt Q9BYF1). As to the kind of experiment: Inhibition of ACE2. The procedure, abridged: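 Recombinant ACE2 (0.3 nM final) preincubated with inhibitor for 45 min, then Mca-APK(Dnp) substrate (35 µM final) added. Run at 25 °C in 50 mM Hepes pH 6.8, 1 M NaCl, 10 µM ZnCl2. Fluorescence rise followed continuously (ex 320, em 405 nm) at under 10% substrate use. Triplicates at five inhibitor concentrations giving 20–80% inhibition; Ki by the Horovitz–Levitzki method.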

The nature of assay [2]: Inhibition of ACE. The procedure, abridged:
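Somatic ACE (0.5 nM) with Mca-Ala-Ser-Asp-Lys-Dpa-OH substrate (15 µM). Otherwise as for ACE2: 45 min enzyme–inhibitor preincubation, 25 °C, 50 mM Hepes pH 6.8, 1 M NaCl, 10 µM ZnCl2. Continuous fluorescence read-out (ex 320, em 405 nm) of initial rates. Triplicates at five concentrations spanning 20–80% inhibition; Ki by the Horovitz–Levitzki method.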

A further assay concerns the target T1, Carboxypeptidase A1 (Bos taurus, UniProt P00730).
T1 sequence (P00730 whole entry): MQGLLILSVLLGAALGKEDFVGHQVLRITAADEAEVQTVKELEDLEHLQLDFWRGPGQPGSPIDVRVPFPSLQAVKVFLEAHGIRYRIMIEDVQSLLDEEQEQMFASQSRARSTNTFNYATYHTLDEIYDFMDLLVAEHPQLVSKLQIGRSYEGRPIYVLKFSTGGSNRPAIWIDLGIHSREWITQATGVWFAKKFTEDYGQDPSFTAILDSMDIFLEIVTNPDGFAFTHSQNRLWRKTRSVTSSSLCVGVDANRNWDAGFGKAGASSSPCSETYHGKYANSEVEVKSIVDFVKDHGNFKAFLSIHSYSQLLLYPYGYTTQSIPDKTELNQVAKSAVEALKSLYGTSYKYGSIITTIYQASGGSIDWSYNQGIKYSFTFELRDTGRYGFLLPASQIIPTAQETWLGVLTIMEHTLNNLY
As to the kind of experiment: Inhibition of bovine carboxypeptidase A. The essentials: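 Bovine pancreatic carboxypeptidase A (0.5 nM) mixed with inhibitor in 50 mM Tris-HCl, 1 M NaCl, pH 7.5. Reaction started by adding furylacryloyl-Phe-Phe (50 µM).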

Angiotensin-converting enzyme 2, sequence (Q9BYF1 whole entry): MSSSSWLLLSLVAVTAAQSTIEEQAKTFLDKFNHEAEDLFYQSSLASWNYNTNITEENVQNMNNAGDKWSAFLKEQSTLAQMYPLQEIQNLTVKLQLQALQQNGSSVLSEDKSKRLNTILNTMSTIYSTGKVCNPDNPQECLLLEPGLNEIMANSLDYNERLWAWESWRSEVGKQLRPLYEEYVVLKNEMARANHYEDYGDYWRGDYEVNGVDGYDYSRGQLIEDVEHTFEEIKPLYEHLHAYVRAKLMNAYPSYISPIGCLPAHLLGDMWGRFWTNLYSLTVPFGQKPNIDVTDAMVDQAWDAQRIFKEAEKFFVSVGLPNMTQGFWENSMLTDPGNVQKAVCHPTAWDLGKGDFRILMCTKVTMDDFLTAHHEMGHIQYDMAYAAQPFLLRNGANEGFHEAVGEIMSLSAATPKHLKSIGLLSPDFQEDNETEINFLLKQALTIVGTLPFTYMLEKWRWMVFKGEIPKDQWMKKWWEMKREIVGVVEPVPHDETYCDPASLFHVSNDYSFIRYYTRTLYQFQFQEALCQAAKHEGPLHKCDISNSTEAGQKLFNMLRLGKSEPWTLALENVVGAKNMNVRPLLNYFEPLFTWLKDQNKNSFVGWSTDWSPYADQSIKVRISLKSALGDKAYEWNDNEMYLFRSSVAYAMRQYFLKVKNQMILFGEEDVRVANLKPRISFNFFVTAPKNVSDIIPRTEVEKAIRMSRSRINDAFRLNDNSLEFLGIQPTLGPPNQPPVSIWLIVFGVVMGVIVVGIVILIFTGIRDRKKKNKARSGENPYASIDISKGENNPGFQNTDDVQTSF

Consider `O=C(N[C@H](Cc1ccccc1)P(=O)(O)C[C@@H](Cc1ccccc1)C(=O)O)OCc1ccccc1`, for which the Ki in assay [1] is more than 10000 nM.
Same read-out and setting: the figure for `C[C@@H](NC(=O)OCc1ccccc1)P(=O)(O)C[C@@H](Cc1ccccc1)C(=O)O` is more than 10000 nM; for `CC(=O)N[C@@H](Cc1ccccc1)C(=O)N1CCC[C@@H]1P(=O)(O)C[C@@H](Cc1ccccc1)C(=O)O` it is 5.2 nM; for `O=C(O)[C@H](Cc1ccccc1)CP(=O)(O)[C@H]1CCCN1C(=O)OCc1ccccc1` it is 300 nM.
On the same count and under the same terms, the figure for `O=C(O)[C@H](Cc1ccccc1)CP(=O)(O)[C@H]1CCCN1` is more than 10000 nM.
On to `CC(=O)N[C@@H](CC(C)C)C(=O)N1CCC[C@@H]1P(=O)(O)CC(Cc1cc(-c2ccccc2)no1)C(=O)O` (stereo partly specified), for which the values for the Ki (in assay [1]; in assay [2]; on Carboxypeptidase A1) were 1.25 nM, more than 10000 nM and 35 nM, respectively.
For `CC(=O)N[C@@H](CCC(=O)O)C(=O)N1CCC[C@@H]1P(=O)(O)C[C@@H](Cc1ccccc1)C(=O)O`, in assay [1], the Ki turned out to be 7 nM.
The molecule `CC(C)C[C@@H](NC(=O)OCc1ccccc1)P(=O)(O)C[C@@H](Cc1ccccc1)C(=O)O` displayed an inhibition constant (Ki) in assay [1] of 8000 nM.
On to `CC(C)C[C@@H](N)P(=O)(O)C[C@@H](Cc1ccccc1)C(=O)O`, for which, in assay [1], the Ki is more than 10000 nM.
Still for that read-out and setting: with `C[C@@H](N)P(=O)(O)C[C@@H](Cc1ccccc1)C(=O)O` the figure was more than 10000 nM.
Regarding `CC(=O)N[C@@H](Cc1c[nH]cn1)C(=O)N[C@H](CC(C)C)P(=O)(O)CC(Cc1cc(-c2ccccc2)no1)C(=O)O` (stereo partly specified), the values for the Ki (in assay [1]; at Carboxypeptidase A1) were 220 nM and more than 10000 nM, respectively.
The matching figures for `CC(=O)N[C@@H](Cc1c[nH]cn1)C(=O)N[C@H](CC(C)C)P(=O)(O)C[C@@H](Cc1ccccc1)C(=O)O`: 800 nM and 175 nM.
Turning to `CC(=O)N[C@@H](CC(C)C)C(=O)N[C@H](Cc1ccccc1)P(=O)(O)C[C@@H](Cc1ccccc1)C(=O)O`, the inhibition constant Ki in assay [1] turned out to be 920 nM; on Carboxypeptidase A1, 0.3 nM.
For `CC(=O)N[C@@H](Cc1c[nH]cn1)C(=O)N1CCC[C@@H]1P(=O)(O)CC(Cc1cc(-c2ccccc2)no1)C(=O)O` (stereo partly specified), the Ki in assay [1] is 0.4 nM; in assay [2], more than 10000 nM; at Carboxypeptidase A1 it was 1050 nM.
With `C[C@H](CP(=O)(O)[C@H]1CCCN1C(=O)OCc1ccccc1)C(=O)O`, the Ki in assay [1] was determined as 3000 nM.
On the same count and under the same terms, with `CC(=O)N[C@@H](C)C(=O)N1CCC[C@@H]1P(=O)(O)C[C@@H](Cc1ccccc1)C(=O)O` the figure was 7.5 nM; with `CC(=O)N[C@@H](Cc1ccc(O)cc1)C(=O)N1CCC[C@@H]1P(=O)(O)C[C@@H](Cc1ccccc1)C(=O)O`, 5.2 nM; with `CC(=O)N[C@H](C(=O)N1CCC[C@@H]1P(=O)(O)C[C@@H](Cc1ccccc1)C(=O)O)C(C)C`, 6.6 nM.
Same read-out and setting: the figure for `CC(C)C[C@H](CP(=O)(O)[C@H]1CCCN1C(=O)OCc1ccccc1)C(=O)O` is 300 nM; for `CC(=O)N[C@@H](CCCCN)C(=O)N1CCC[C@@H]1P(=O)(O)C[C@@H](Cc1ccccc1)C(=O)O` it is 6.5 nM.
The same measure, in the same setting: the figure for `N[C@H](Cc1ccccc1)P(=O)(O)C[C@@H](Cc1ccccc1)C(=O)O` is more than 10000 nM.
With `CC(=O)N[C@@H](CC(C)C)C(=O)N1CCC[C@@H]1P(=O)(O)C[C@@H](Cc1ccccc1)C(=O)O` (stereo in doubt), the Ki was 0.13 nM in assay [1], more than 10000 nM in assay [2] and 0.5 nM on Carboxypeptidase A1.
The matching figures for `CC(=O)N[C@@H](Cc1c[nH]cn1)C(=O)N1CCC[C@@H]1P(=O)(O)C[C@@H](Cc1ccccc1)C(=O)O` (stereo in doubt): 0.7 nM, more than 10000 nM and 60 nM.
On to `CC(=O)N[C@@H](CC(C)C)C(=O)N1CCC[C@@H]1P(=O)(O)C[C@@H](Cc1ccccc1)C(=O)O` (stereo in doubt; 28), for which the inhibition constant Ki in assay [1] came out at 0.35 nM.
In assay [1], `CC(=O)N[C@@H](Cc1c[nH]cn1)C(=O)N1CCC[C@@H]1P(=O)(O)C[C@@H](Cc1ccccc1)C(=O)O` (stereo in doubt; 34) came in with a Ki of 2.1 nM.

As a reminder, the Ki is a dissociation constant, usually derived from enzyme kinetics or from competition with a known ligand. A lower Ki goes with tighter binding.
